Source: PubChem BioAssay
DSG3 Ab inh: inhibitors of pemphigus antibody binding to human desmoglein-3; P32926; DSG3-coupled beads, scFv-anti-DSG3-GFP binding, flow cytometry; hits give low values; binding (percent of control), % at 10 µM; 310,000 tested, 0.48% active;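 active = binding more than 3 SD below its plate's average and above zero; inconclusive = below that plate limit but binding exactly zero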;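 note: hits lower antibody fragment binding to DSG3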
Runt-SMMHC FRET: Runt domain-CBFb-SMMHC interaction inhibition. inhibition, % at 20 µM. Cerulean-Runt/Venus-CBFb-SMMHC FRET ratio 530/480, 1 h. Q01196+Q13951. 220,000 tested, 0.74% active;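 active = mean inhibition across duplicate retests at 20 µM reaching about 50%, limit read from the data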;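 note: inhibitors lower the FRET ratio by blocking Runt binding to CBFb-SMMHC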
pCIP destab: p/CIP protein destabilization. Q05BA5. F442A p/CIP-EGFP cells, EGFP fluorescence, 16 h. decrease of EGFP signal, % at 10 µM. 290,000 tested, 0.01% active. AID 1984;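 active = EGFP signal decrease of at least 30% at 10 µM or well 3 SD below plate mean, unless failing retest; inactive = the rest, including hits failing retest or dose response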
Target sequence (Q05BA5 1-1403): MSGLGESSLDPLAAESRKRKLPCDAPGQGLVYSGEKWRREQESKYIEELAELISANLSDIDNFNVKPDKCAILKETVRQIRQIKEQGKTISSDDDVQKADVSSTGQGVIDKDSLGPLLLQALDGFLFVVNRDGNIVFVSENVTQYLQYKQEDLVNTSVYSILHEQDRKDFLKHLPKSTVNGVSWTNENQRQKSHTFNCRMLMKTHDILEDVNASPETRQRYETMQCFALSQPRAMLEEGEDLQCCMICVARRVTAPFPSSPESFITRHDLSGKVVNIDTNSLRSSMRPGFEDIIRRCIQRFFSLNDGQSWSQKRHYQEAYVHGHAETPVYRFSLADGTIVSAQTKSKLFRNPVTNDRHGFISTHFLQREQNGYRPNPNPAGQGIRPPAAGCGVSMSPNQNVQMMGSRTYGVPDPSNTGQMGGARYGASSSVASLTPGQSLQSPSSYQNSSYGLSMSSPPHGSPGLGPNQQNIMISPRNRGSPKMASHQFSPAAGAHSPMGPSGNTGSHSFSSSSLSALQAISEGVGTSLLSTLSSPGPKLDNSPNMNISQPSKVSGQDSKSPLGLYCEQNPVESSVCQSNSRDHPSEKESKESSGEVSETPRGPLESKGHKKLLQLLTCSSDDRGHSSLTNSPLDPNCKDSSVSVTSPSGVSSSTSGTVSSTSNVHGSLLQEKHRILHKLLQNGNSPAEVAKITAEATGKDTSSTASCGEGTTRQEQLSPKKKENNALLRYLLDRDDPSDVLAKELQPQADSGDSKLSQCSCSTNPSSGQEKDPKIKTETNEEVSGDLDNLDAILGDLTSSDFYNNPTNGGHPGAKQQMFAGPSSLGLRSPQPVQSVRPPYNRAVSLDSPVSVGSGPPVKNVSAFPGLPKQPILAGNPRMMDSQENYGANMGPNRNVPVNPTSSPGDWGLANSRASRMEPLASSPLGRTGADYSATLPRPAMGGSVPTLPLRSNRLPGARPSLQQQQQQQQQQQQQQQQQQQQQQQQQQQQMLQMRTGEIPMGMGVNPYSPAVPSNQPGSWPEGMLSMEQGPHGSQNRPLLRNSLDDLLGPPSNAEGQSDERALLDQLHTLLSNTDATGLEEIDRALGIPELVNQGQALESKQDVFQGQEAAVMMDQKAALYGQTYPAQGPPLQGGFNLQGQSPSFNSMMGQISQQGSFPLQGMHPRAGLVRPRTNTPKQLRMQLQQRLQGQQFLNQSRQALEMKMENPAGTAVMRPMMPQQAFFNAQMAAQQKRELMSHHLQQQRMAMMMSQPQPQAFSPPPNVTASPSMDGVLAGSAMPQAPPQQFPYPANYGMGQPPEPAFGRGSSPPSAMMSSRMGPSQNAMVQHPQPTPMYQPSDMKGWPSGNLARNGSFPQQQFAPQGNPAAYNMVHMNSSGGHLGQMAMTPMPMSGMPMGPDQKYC
RanGTP-Impb inh: disruptors of Ran-importin-beta complex formation – biochemical, FRET, CFP-Ran, YFP-importin-beta, homogeneous, primary screen; inhibition, % (no concentration beside the values); cell-free CFP-Ran/YFP-importin-beta FRET ratio; 300,000 tested, 1.1% active; AID 2216;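 active = more than half of the replicate wells show a fall in the fluorescence ratio signal beyond about 16%, limit read from the data, passing the limit was not always enough; inconclusive = exactly half of the replicate wells pass the set limit; inactive = fewer than half of replicates pass the limit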
Runt-CBFb FRET: blocks binding of human RUNX1 Runt domain to CBFb; inhibition, % at 20 µM; 220,000 tested, 0.46% active; AID 1496; Cerulean-Runt/Venus-CBFb FRET ratio 530/480, 1 h; Q01196+Q13951;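 active = inhibition over about 50% at 20 µM in the single-dose screen, limit read from the data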
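Assay system: Cerulean-tagged RUNX1 Runt domain (FRET donor) fusion protein / Amount: 100 nM each of Venus-CBFb and Cerulean-Runt domain / Medium: Tris buffer pH 7.5 with salts and BSA / Also added: Venus-CBFb 100 nM / Schedule: 1 h complex formation plus 1 h compound treatment, room temperature / Signal: FRET fluorescence / Read-out: loss of energy transfer signal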
Hck-Nef inh: blocks Nef-activated human Hck kinase; 220,000 tested, 0.68% active; inhibition, % at 20 µM; Recombinant Hck-YEEI plus Nef, Z-Lyte FRET kinase assay; P08631;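 active = Hck-Nef kinase inhibition above about 50%, limit read from the data; inactive = inhibition below that limit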
Each line names hits and unclear results; the compound was inactive in the other large screens. Shown are actives, neighbours in structure and some others; about 2.1% of the full set was active somewhere.

CC(Sc1ccccc1F)C(=O)Nc1ccc2c(c1)OCCO2 (configuration not stated)	none (no result: Runt-SMMHC FRET, pCIP destab, RanGTP-Impb inh, Runt-CBFb FRET, Hck-Nef inh)
O=S(=O)(c1ccc2c(c1)C(=NO)c1cc(S(=O)(=O)N3CCCCC3)ccc1-2)N1CCCCC1	pCIP destab 60.3
Cc1ccnc(N/C=C(\C#N)c2nc(-c3cccc(Br)c3)cs2)c1	RanGTP-Impb inh 56.2
Cc1ccc2nc(-c3ccccc3)cc(C(=O)NCC(c3ccco3)N(C)C)c2c1 (configuration not stated)	none (no result: Runt-SMMHC FRET, pCIP destab, Runt-CBFb FRET, Hck-Nef inh)
C=C(C)CSc1nc2sc3c(c2c(=O)n1-c1ccc(C)cc1)CCN(C)C3	none (no result: Runt-SMMHC FRET, Runt-CBFb FRET, Hck-Nef inh)
CNC(=O)c1ccc(NC(=O)c2ccccc2OCc2c(C)noc2C)cc1	none (no result: Runt-SMMHC FRET, pCIP destab, RanGTP-Impb inh, Runt-CBFb FRET, Hck-Nef inh)
COc1ccccc1NS(=O)(=O)c1cccc(C(=O)N/N=C/c2c(CO)cnc(C)c2O)c1	none (no result: Runt-SMMHC FRET, pCIP destab, RanGTP-Impb inh, Runt-CBFb FRET, Hck-Nef inh)
CCN(CC)c1ccc(C(=O)O)cc1	none
N#Cc1c(N)n(CCOC(=O)c2cccc(Br)c2)c2nc3ccccc3nc12	Runt-SMMHC FRET 51, RanGTP-Impb inh inconclusive
COc1ccccc1C(=O)NCCC(=O)NCC(c1ccc(F)cc1)N1CCOCC1 (configuration not stated)	none (no result: Runt-SMMHC FRET, pCIP destab, Runt-CBFb FRET, Hck-Nef inh)
Cc1ccc(CNC(=O)Cn2cnc3c(NC(=O)OCc4ccccc4)ncnc32)o1	none (no result: Runt-SMMHC FRET, pCIP destab, RanGTP-Impb inh, Runt-CBFb FRET, Hck-Nef inh)
O=C1c2cccnc2C(=O)N1Cc1ccc(S(=O)(=O)N2CCN(c3ccccc3)CC2)cc1	none (no result: Runt-SMMHC FRET, Runt-CBFb FRET, Hck-Nef inh)
CC(C)N1CCc2c(sc(NC(=O)CCc3ccccc3)c2C(N)=O)C1	Runt-SMMHC FRET 92, RanGTP-Impb inh 130, Runt-CBFb FRET 78
Cc1ccc(NC(=O)C(=O)NCCc2c[nH]c3ccccc23)cc1C	none
CS(=O)(=O)c1ccc(Cl)c(NC(=O)COC(=O)CCCN2C(=O)c3cccc4cccc(c34)C2=O)c1	RanGTP-Impb inh 25 (no result: Runt-SMMHC FRET, pCIP destab, Runt-CBFb FRET, Hck-Nef inh)
Cc1ncc(CO)c(/C=N/NC(=O)c2ccc(O)cc2)c1O	Runt-SMMHC FRET 62.8, RanGTP-Impb inh 44.4
O=C(CCc1ccccc1)Nc1sc2c(c1C(=O)O)CCCC2	none (no result: Runt-SMMHC FRET, pCIP destab, Runt-CBFb FRET, Hck-Nef inh)
O=c1[nH]c(=O)c2ncc(-c3ccc(Cl)cc3)nc2[nH]1	Runt-SMMHC FRET 85.3, Runt-CBFb FRET 53.8 (no result: DSG3 Ab inh)
CCC(=O)Nc1cccc(C2=NOC3(C2)C[C@@H](C(N)=O)N(C(=O)c2cc([N+](=O)[O-])cc([N+](=O)[O-])c2)C3)c1 (some centres not stated)	none
O=C(O)[C@H]1CCCC[C@H]1C(=O)Nc1ccc(S(=O)(=O)N2CCOCC2)cc1	RanGTP-Impb inh 16.6 (no result: DSG3 Ab inh, Runt-SMMHC FRET, Runt-CBFb FRET, Hck-Nef inh)
O=C(COc1ccc(Br)cc1)OCCN1CCCCC1	none (no result: Runt-SMMHC FRET, Runt-CBFb FRET, Hck-Nef inh)
Cc1ccc2nc(NCCC(=O)O)nc(-c3ccccc3)c2c1	Runt-SMMHC FRET 89.6 (no result: DSG3 Ab inh)
CC(=O)NC(CCS(C)(=O)=O)C(=O)Nc1nc(C)cs1 (configuration not stated)	DSG3 Ab inh 81
O=C(CN1CCN(c2cccc(C(F)(F)F)c2)CC1)N(C1CCCC1)C1CCS(=O)(=O)C1 (configuration not stated)	none (no result: Runt-SMMHC FRET, pCIP destab, RanGTP-Impb inh, Runt-CBFb FRET, Hck-Nef inh)
COC(=O)CSc1nc(SC)nc2c1sc1nc(-c3ccco3)c3c(c12)CC(C)(C)OC3	none (no result: Runt-SMMHC FRET, pCIP destab, RanGTP-Impb inh, Runt-CBFb FRET, Hck-Nef inh)
CC(C)CN1CCC(=O)N(CCO)CC1	none (no result: Runt-SMMHC FRET, Runt-CBFb FRET, Hck-Nef inh)
Nc1c(-c2cccc([N+](=O)[O-])c2)nc2ccccn12	none
COC(=O)c1cc(S(=O)(=O)NCCN2CCN(c3ccccc3F)CC2)c[nH]1	none (no result: DSG3 Ab inh, Runt-SMMHC FRET, Runt-CBFb FRET, Hck-Nef inh)
Cc1ccc(C2=NN=C(NC(=O)CSc3nncn3C)SC2)cc1	Runt-SMMHC FRET 61
O=C(O)CCNc1nc(-c2ccccc2)c2cc(Br)ccc2n1	RanGTP-Impb inh 19.9 (no result: Runt-SMMHC FRET, Runt-CBFb FRET, Hck-Nef inh)
Cc1cccn2c(=O)c3cc(C(=O)NC4CCCC4)c(=N)n(Cc4ccc(F)cc4)c3nc12	RanGTP-Impb inh 178 (no result: Runt-SMMHC FRET, Runt-CBFb FRET, Hck-Nef inh)
CCCN1CCc2c(sc(NC(=O)Cc3ccc(F)cc3)c2C(N)=O)C1	RanGTP-Impb inh 133 (no result: Runt-SMMHC FRET, Runt-CBFb FRET, Hck-Nef inh)
CCN(CC)c1ccc(/C=N/N2C(=O)c3ccccc3C2=O)cc1	DSG3 Ab inh 63.3
Cc1ccc2cc(C#N)c(NCCNC(=S)NCCCN(C)C)nc2c1C	none
Cc1ccc(CN2CC(C(=O)N3CCN(S(=O)(=O)c4cccc(F)c4)CC3)CC2=O)cc1 (configuration not stated)	none (no result: Runt-SMMHC FRET, pCIP destab, RanGTP-Impb inh, Runt-CBFb FRET, Hck-Nef inh)
